# pIC50: −log10 of the molar value.
# Columns and labels:
# Staphylococcus aureus [1] = test: Antimicrobial activity against hospital-acquired vancomycin-intermediate Staphylococcus aureus NRS126 infected in human THP-1 cells assessed as bacterial count per mg of cell protein at low extracellular compound concentration after 24 hrs; assay type: functional
# Summary of the method: (§1)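 Human THP-1 macrophage-like cells were infected with S. aureus to a postphagocytosis inoculum of 1.5 × 10^6 to 3.0 × 10^6 CFU/mg cell protein. Cells were then exposed 24 h to increasing extracellular antibiotic concentrations. Response was the log10 CFU change per mg protein from the postphagocytosis inoculum, n = 3. A Hill function was fitted on log-transformed axes. E0 and Emax were extrapolated to infinitely low and high concentrations. Cs was read by graphical interpolation. Concentrations were expressed as multiples of the broth MIC at pH 5.5 or pH 7.4.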
# Staphylococcus aureus [2] = test: Antimicrobial activity against methicillin-susceptible Staphylococcus aureus […] infected in human THP-1 cells assessed as change in bacterial count after 24 hrs; assay type: functional, organism-based; conditions: THP-1, 24 h
# Summary of the method: (§2)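 THP-1 macrophages infected as described previously, with a postphagocytosis inoculum of 1.5 × 10⁶ to 3.0 × 10⁶ CFU/mg cell protein. Cells were exposed 24 h to increasing extracellular antibiotic concentrations. Response is the change in log10 CFU/mg protein from the inoculum (n = 3), fitted to a Hill function. E0 and Emax were extrapolated to infinitely low and high concentrations. EC50 and static concentration (graphical interpolation) are expressed as multiples of the broth MIC at pH 5.5 or 7.4.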
# Staphylococcus aureus [3] = test: Bacteriostatic activity against methicillin-susceptible Staphylococcus aureus ATCC 11632 infected in human THP-1 cells assessed as change in bacterial count after 24 hrs at pH 5.5; assay type: functional; summary of the method: as §1
# Staphylococcus aureus [4] = test: Antimicrobial activity against hospital-acquired vancomycin-resistant Staphylococcus aureus VRS1 infected in human THP-1 cells assessed as bacterial count per mg of cell protein at low extracellular compound concentration after 24 hrs; assay type: functional; summary of the method: as §2
# MecA = biological target: T1, MecA (Staphylococcus aureus, UniProt Q7DHH4); test: Binding affinity to Staphylococcus aureus ATCC […] PBP2a by Western blotting at pH 5.5 in presence of 100 uM Bocillin FL
# T1 sequence (Q7DHH4 whole entry): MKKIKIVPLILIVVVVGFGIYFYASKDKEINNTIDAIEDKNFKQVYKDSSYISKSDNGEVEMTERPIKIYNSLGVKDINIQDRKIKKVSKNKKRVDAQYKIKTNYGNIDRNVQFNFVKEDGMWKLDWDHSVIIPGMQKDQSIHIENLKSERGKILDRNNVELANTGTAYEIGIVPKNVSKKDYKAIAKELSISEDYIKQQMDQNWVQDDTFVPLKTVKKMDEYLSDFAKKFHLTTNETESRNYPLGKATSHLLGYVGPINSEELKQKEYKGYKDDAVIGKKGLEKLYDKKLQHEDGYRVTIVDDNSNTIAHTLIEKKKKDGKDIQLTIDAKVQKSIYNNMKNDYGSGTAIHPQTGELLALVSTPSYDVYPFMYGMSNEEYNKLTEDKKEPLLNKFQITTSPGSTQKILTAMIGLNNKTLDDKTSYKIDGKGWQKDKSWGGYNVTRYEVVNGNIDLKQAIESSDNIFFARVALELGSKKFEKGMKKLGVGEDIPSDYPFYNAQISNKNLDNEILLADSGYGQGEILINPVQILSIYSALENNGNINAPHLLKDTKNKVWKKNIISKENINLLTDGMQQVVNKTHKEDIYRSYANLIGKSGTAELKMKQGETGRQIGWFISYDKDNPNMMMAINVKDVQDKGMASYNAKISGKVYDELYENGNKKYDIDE
# Summary of the method: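 Soluble truncated PBP 2a (ΔM1-Y23) was expressed in E. coli Rosetta 2(DE3) and purified. It was preincubated 25 min at 37°C with increasing cephalosporin concentrations, then 100 μM Bocillin FL was added for 25 min at 37°C at pH 5.5 or 7.4. Samples were run on SDS-PAGE and blotted with anti-bodipy antibody plus HRP secondary. Bands were detected by chemiluminescence and quantified by densitometry.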
# Staphylococcus aureus [5] = test: Antimicrobial activity against Panton-valentine leucocidin-positive community-acquired methicillin-resistant Staphylococcus aureus N4042228 infected in human THP-1 cells assessed as change in bacterial count after 24 hrs; assay type: functional, organism-based; conditions: N4042228, THP-1, 24 h
# Summary of the method: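 THP-1 human macrophages infected with S. aureus (postphagocytosis inoculum 1.5 × 10^6 to 3.0 × 10^6 CFU/mg cell protein), then incubated 24 h with increasing extracellular antibiotic concentrations. Change in log10 CFU/mg cell protein from the postphagocytosis inoculum, n = 3. Hill function fitted on log-transformed data. Low-concentration value (E0) and high-concentration value (Emax) are extrapolated. Where a pH is given, concentrations are expressed as multiples of the broth MIC at that pH.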
structure (smiles),measurement,setting,value
Nc1nc(/C(=N/O)C(=O)N[C@@H]2C(=O)N3C(C(=O)O)=C(/C=C4\CCN([C@@H]5CCNC5)C4=O)CS[C@H]23)ns1 [CEFTOBIPROLE],log10cfu,Staphylococcus aureus [1],3.02
same,EC50,Staphylococcus aureus [2],0.07 µg/mL
same,Activity,Staphylococcus aureus [3],1.19 × MIC
same,log10cfu,Staphylococcus aureus [4],2.57
same,pIC50,MecA,5.72
same,EC50,Staphylococcus aureus [5],0.07 µg/mL

# Reference: ChEMBL document CHEMBL1649438, “Activities of ceftobiprole and other cephalosporins against extracellular and intracellular (THP-1 macrophages and keratinocytes) forms of methicillin-susceptible and methicillin-resistant Staphylococcus aureus” (Antimicrob Agents Chemother, 2009)
